Experimental data taken from ChEMBL document CHEMBL1147153, “Development of ruthenium antitumor drugs that overcome multidrug resistance mechanisms” (J Med Chem, 2007).
Activity calls are given as the source filed them. The calls are words filed in the database; no cut-off is given here.

Experiments:
TS/A = test: Cytotoxicity against […] TS/A cells by MTT assay; format: cell-based; conditions: Mus musculus
How it was run: (§1)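 Cells plated 24 h, then exposed 72 h to compound at 1-300 µM. Compound was diluted from a fresh DMSO stock (20 mM for A549, HT29, T47D; 10 mM for TS/A, HBL-100) into 5%-serum medium, with at most 0.5% or 1% v/v DMSO respectively. Growth media: DMEM (A549, HT29, T47D), McCoy's 5A (HBL-100). MTT (5 mg/mL in PBS, 2.5 µL/100 µL medium) was added for 2 h at 37 °C; formazan dissolved in DMSO and read at OD 570 nm.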

[1] = Cytotoxicity against human HBL100 cells by MTT assay; format: cell-based; conditions: HBL-100; how it was run: as §1
A549 [2] = test: Cytotoxicity against human A549 cells by MTT assay; format: cell-based; how it was run: as §1
T47D = test: Cytotoxicity against human T47D cells by MTT assay; format: cell-based; how it was run: as §1
HT-29 = test: Cytotoxicity against human HT29 cells by MTT assay; format: cell-based; how it was run: as §1
A549 [3] = test: Inhibition of P-gp in A549 cells assessed as drug concentration required to double baseline fluorescence level by calcein-AM uptake assay; format: cell-based; conditions: Homo sapiens
How it was run: (§2)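 A549 Pgp activity: cells washed in Hanks salt solution with 10 mM HEPES, preincubated 30 min in that buffer, then 15 min with compound. Calcein-AM (1 µM final) added for a further 60 min; uptake stopped on ice, cells washed cold and lysed 15 min in 1% Triton X-100/PBS. Calcein fluorescence read at ex 485/em 530 nm; reported as F2.0 (concentration doubling baseline fluorescence) or inhibition at 80 µM relative to verapamil.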

P-gp (ABCB1) = P-gp (ABCB1) (Homo sapiens, UniProt P08183); test: Inhibition of P-gp in A549 cells at 80 uM by calcein-AM uptake assay relative to verapamil; format: cell-based; conditions: probe calcein-AM; how it was run: as §2
P-gp (ABCB1), sequence (P08183 whole entry): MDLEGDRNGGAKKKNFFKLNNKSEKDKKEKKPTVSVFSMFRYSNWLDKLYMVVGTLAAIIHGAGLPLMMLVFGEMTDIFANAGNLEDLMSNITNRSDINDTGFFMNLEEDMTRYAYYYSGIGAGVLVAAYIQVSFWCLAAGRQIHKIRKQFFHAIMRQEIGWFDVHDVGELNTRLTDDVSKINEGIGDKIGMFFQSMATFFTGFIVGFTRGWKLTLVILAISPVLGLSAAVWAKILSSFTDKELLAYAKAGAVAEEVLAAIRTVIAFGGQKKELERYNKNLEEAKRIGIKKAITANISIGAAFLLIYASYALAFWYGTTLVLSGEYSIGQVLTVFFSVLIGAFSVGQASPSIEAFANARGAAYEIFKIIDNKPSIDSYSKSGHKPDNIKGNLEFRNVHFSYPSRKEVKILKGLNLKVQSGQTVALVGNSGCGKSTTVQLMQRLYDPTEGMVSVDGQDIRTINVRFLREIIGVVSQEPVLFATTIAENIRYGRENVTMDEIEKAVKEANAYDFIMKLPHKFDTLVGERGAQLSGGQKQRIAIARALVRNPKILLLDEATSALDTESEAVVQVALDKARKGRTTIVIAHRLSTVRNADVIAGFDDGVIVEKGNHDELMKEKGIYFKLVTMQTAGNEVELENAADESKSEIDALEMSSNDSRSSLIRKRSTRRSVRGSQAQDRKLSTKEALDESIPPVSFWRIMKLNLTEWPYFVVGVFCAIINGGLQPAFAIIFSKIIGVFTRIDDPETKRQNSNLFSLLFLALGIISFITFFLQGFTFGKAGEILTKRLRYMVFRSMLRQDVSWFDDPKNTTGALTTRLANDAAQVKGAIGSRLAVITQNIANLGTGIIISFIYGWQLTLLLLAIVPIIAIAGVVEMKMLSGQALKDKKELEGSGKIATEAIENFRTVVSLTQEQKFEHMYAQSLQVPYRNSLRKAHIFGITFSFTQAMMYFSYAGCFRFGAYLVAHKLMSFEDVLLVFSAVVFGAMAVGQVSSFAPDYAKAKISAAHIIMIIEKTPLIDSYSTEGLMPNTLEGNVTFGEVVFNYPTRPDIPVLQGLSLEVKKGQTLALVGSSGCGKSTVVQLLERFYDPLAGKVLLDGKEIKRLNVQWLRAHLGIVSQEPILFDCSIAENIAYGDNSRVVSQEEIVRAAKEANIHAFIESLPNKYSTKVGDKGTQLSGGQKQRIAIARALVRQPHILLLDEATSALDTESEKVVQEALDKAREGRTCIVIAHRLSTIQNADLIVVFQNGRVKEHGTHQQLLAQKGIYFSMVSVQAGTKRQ

A549 [4] = test: Drug accumulation in human A549 cells after 1 hrs; format: functional, cell-based
How it was run: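 A549 cells grown on slides were exposed to 100 µM compound for 0.5-4 h, PBS-washed, fixed 5 min in 4% buffered paraformaldehyde, and imaged by fluorescence microscopy under 365 nm irradiation with a 1 s exposure.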

What does the source list for `O=C(CCl)N1c2ccccc2Oc2ccccc21`?
IC50 (TS/A): 40 µM; IC50 [1]: 29 µM; IC50 (A549 [2]): > 100 µM; IC50 (T47D): 7 µM; IC50 (HT-29): 11 µM

With `COc1ccc(CCN(C)CCCC(C#N)(c2ccc(OC)c(OC)c2)C(C)C)cc1OC` (stereo not drawn) as the compound, how does the Activity (A549 [3]) read?
The Activity was 7 µM.

For `O=C(Cn1ccnc1)N1c2ccccc2Oc2ccccc21` [PHENOXIMID], which IC50 (TS/A) is on record?
Its IC50 is 30 µM.

What about the IC50 [1] of the same compound?
Its IC50 is 23 µM.

What about the inhibition at 80 µM (P-gp (ABCB1)) of the same compound?
Its inhibition at 80 µM is 24%.

What about the IC50 (A549 [2]) of the same compound?
Its IC50 is > 100 µM.

What about the Activity (A549 [3]) of the same compound?
The Activity was > 100 µM.

What about the IC50 (T47D) of the same compound?
The IC50 was 95 µM.

And the IC50 (HT-29)?
Its IC50 is 17 µM.

What does the source list for `c1ccc2c(-n3ccnc3)c3ccccc3cc2c1`?
IC50 (TS/A): 101 µM; IC50 [1]: 221 µM; inhibition at 80 µM (P-gp (ABCB1)): 18%; IC50 (A549 [2]): 75 µM; Activity (A549 [3]): > 100 µM; Activity (A549 [4]): Active; IC50 (T47D): 34 µM; IC50 (HT-29): 45 µM

Which IC50 (TS/A) does the source give for `O=C(Cn1cnc2ccccc21)N1c2ccccc2Oc2ccccc21` [PHENOXBENZIMID] here?
The IC50 was 51 µM.

What about the IC50 [1] of the same compound?
The IC50 was > 100 µM.

And the inhibition at 80 µM (P-gp (ABCB1))?
The inhibition at 80 µM was 65%.

What about the IC50 (A549 [2]) of the same compound?
Its IC50 is 75 µM.

And the Activity (A549 [3])?
The Activity was 23 µM.

And the IC50 (T47D)?
Its IC50 is 91 µM.

And the IC50 (HT-29)?
Its IC50 is 33 µM.
